Assay [1] relates to Canis familiaris. As to the kind of experiment: Percent change in heart rate in anesthetized dogs at a 0.01 mg/kg. The assay is classed as functional, Canis lupus familiaris. The procedure, abridged: (§1)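 Acutely instrumented anesthetized dogs, 30 min control period. Drug in saline or dilute HCl/NaOH diluted with saline, given i.v. cumulatively, 0.1 ml/kg over 1 min. Half-log doses 0.01–1.0 mg/kg, 10-30 min between doses. One compound per dog. Heart rate, aortic pressure and LV dP/dtmax recorded as change from preceding baseline. Values are means of two experiments.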

Assay [2] deals with Canis familiaris. Briefly: Percent change in heart rate in anesthetized dogs at 0.03 mg/kg. Type of assay: functional, Canis lupus familiaris. In a few lines:
as §1

Assay [3] deals with Canis familiaris. Briefly: Percent change in heart rate in anesthetized dogs at 0.1 mg/kg. Type of assay: functional, Canis lupus familiaris. In a few lines:
as §1

In assay [4] the test system is Canis familiaris. Briefly: Percent change in heart rate in anesthetized dogs at 0.31 mg/kg. Type of assay: functional, Canis lupus familiaris. In a few lines:
as §1

For assay [5], the system named is Canis familiaris. As to the kind of experiment: Percent change in heart rate in anesthetized dogs at 1 mg/kg. Type of assay: functional, Canis lupus familiaris. The procedure, abridged: as §1
The test system of assay [6] is Canis familiaris. As to the kind of experiment: Percent change in blood pressure in anesthetized dogs at 0.01 mg/kg. Type of assay: functional, Canis lupus familiaris. The procedure, abridged:
as §1

The subject of assay [7] is Canis familiaris. Briefly: Percent change in blood pressure in anesthetized dogs at 0.03 mg/kg. Type of assay: functional, Canis lupus familiaris. The procedure, abridged: as §1
For assay [8], the system named is Canis familiaris. As to the kind of experiment: Percent change in blood pressure in anesthetized dogs at 0.1 mg/kg. The assay is classed as functional, Canis lupus familiaris. In a few lines:
as §1

In assay [9] the test system is Canis familiaris. As to the kind of experiment: Percent change in blood pressure in anesthetized dogs at 0.31 mg/kg. Type of assay: functional, Canis lupus familiaris. In a few lines:
as §1

The subject of assay [10] is Canis familiaris. As to the kind of experiment: Percent change in blood pressure in anesthetized dogs at 1 mg/kg. Type of assay: functional, Canis lupus familiaris. In a few lines:
as §1

Assay [11] deals with Canis familiaris. As to the kind of experiment: Percent change in dP/dtmax was measured in anesthetized dogs at a dose of 0.01 mg/kg. Type of assay: functional, Canis lupus familiaris. In a few lines: as §1
For assay [12], the system named is Canis familiaris. Briefly: Percent change in dP/dtmax (contractility) in anesthetized dogs at 1 mg/kg. Type of assay: functional, Canis lupus familiaris. In a few lines: as §1
Assay [13] concerns the target Phosphodiesterase 3 (Cavia porcellus). As to the kind of experiment: Inhibition of guinea pig phosphodiesterase type III.
Assay [14] has the same target. Described as above. The source holds these as a separate data set.
Assay [15] relates to Canis familiaris. Briefly: Percent change in blood pressure in anesthetized dogs 1 mg/kg. The assay is classed as functional, Canis lupus familiaris. The procedure, abridged:
as §1

Assay [16] relates to Canis familiaris. As to the kind of experiment: Percent change in heart rate in anesthetized dogs. The assay is classed as functional, Canis lupus familiaris. The procedure, abridged:
as §1

Values joined by “and” are separate entries in the source; they are usually repeats but may differ in a detail not shown here. Equal values may be shown once.

Take `Cl.O=C1CCC(c2cn(Cc3ccccc3)c(-c3ccccc3)n2)=NN1`: the Change with Canis familiaris [1] came out at 2%; in the assay on Canis familiaris [2] it was 1.5%; with Canis familiaris [3] it was 19%; in the assay with Canis familiaris [4], 18.5%; in the assay on Canis familiaris [5] it was 8%; in the assay with Canis familiaris [6] it was 1%. Further, the Change is -0.5% in the assay with Canis familiaris [7]; 0% with Canis familiaris [8]; -4.5% in the assay on Canis familiaris [9]; -4.75% in the assay on Canis familiaris [10]; 2.5% and 4.5% and 12.5% and 10.5% in the assay with Canis familiaris [11]; 3% with Canis familiaris [12].

As for `Cn1c(-c2ccc(O)nn2)cnc1-c1ccccc1`, the Change with Canis familiaris [1] is recorded as -0.5%; in the assay with Canis familiaris [2], -1%; in the assay on Canis familiaris [3], -1.5%; with Canis familiaris [4] it was -3%; in the assay on Canis familiaris [5], -1.5%; in the assay with Canis familiaris [6], 1.5%. In addition, the Change is given as 0.75% in the assay with Canis familiaris [7]; -1.75% in the assay on Canis familiaris [8]; -0.25% in the assay on Canis familiaris [9]; -2.5% in the assay with Canis familiaris [10]; 17% in the assay with Canis familiaris [12]. In addition, in assay [13], the IC50 amounted to 160 µM.

As for `Cn1c(C2=NNC(=O)CC2)cnc1-c1ccccc1`, the Change was 3% in the assay with Canis familiaris [1]; 3.5% in the assay on Canis familiaris [2]; 4.5% in the assay with Canis familiaris [3]; 5% with Canis familiaris [4]; 5.5% in the assay with Canis familiaris [5]; 1.75% in the assay on Canis familiaris [6]. The Change with Canis familiaris [7] is 1.75%; in the assay on Canis familiaris [8], 1.5%; with Canis familiaris [9], 0%; in the assay with Canis familiaris [10], -2.25%; in the assay on Canis familiaris [11], 7% and 10% and 11% and 16.5%; in the assay on Canis familiaris [12], 30.5%. For the same compound, in [13], the IC50 amounted to 38 µM.

Turning to `Cn1cc(C2=NNC(=O)CC2)nc1-c1ccccc1`, the Change is reported as 3.5% in the assay on Canis familiaris [1]; 13% in the assay on Canis familiaris [2]; 29.5% in the assay with Canis familiaris [3]; 34% with Canis familiaris [4]; 29.5% with Canis familiaris [5]; -1.2% with Canis familiaris [6]. For the same compound, the Change with Canis familiaris [7] is listed as -5%; in the assay with Canis familiaris [8], -11.8%; in the assay with Canis familiaris [9], -23.2%; in the assay on Canis familiaris [10], -31.8%; in the assay on Canis familiaris [12], 95%. In assay [13], this compound displayed an IC50 of 12.1 µM.

Regarding `Oc1ccc(-c2ccc(-c3ncc[nH]3)cc2)nn1`, the Change with Canis familiaris [1] was 1.5%; in the assay with Canis familiaris [2], 12.5%; with Canis familiaris [3], 31.5%; in the assay with Canis familiaris [4], 30.5%; with Canis familiaris [6], -1%; with Canis familiaris [7], -2.5%. Also, the Change in the assay on Canis familiaris [8] is given as -26%; in the assay on Canis familiaris [9], -26.5%.

Take `COc1ccc(-c2nc(C3=NNC(=O)CC3)cn2C)cc1OC`: the Change in the assay with Canis familiaris [1] is reported as 2.5; in the assay with Canis familiaris [2], 0.5%; with Canis familiaris [3], 1.5%; in the assay on Canis familiaris [4], 5%; in the assay with Canis familiaris [5], 8.5%; in the assay on Canis familiaris [6], -1%. For the same compound, the Change in the assay with Canis familiaris [7] was -1.25%; with Canis familiaris [8], -0.25%; in the assay with Canis familiaris [9], 0%; with Canis familiaris [10], 1.5%; in the assay with Canis familiaris [11], 2% and 2.5% and 9.5%; with Canis familiaris [12] it was 0%. In assay [14], the IC50 is 128 µM.

For the compound `COc1ccc(-c2nc(-c3ccc(O)nn3)cn2C)cc1OC`, the Change in the assay on Canis familiaris [1] was 1.5%; with Canis familiaris [2] it was 1%; with Canis familiaris [3], -0.5%; with Canis familiaris [4], -1%; in the assay with Canis familiaris [5], 0.5%; in the assay with Canis familiaris [6] it was 0%. The Change in the assay on Canis familiaris [7] was 1.5%; with Canis familiaris [8] it was 0%; in the assay on Canis familiaris [9], -1%; in the assay on Canis familiaris [10], -4.5%; with Canis familiaris [11], 3.5% and 6% and 4.5% and 5%; in the assay on Canis familiaris [12], 13%. The 50% inhibitory concentration (IC50) in assay [13] came out at 75 µM.

As to `Cn1cc(-c2ccc(O)nn2)nc1-c1ccccc1`, the Change is on record as 1.5% in the assay with Canis familiaris [1]; 9.5% with Canis familiaris [2]; 21.5% in the assay on Canis familiaris [3]; 50.5% in the assay with Canis familiaris [4]; 63.5% in the assay with Canis familiaris [5]; -1.5% with Canis familiaris [6]. The Change with Canis familiaris [7] is given as -0.25%; in the assay on Canis familiaris [8], -6.5%; with Canis familiaris [9], -15.75%; in the assay on Canis familiaris [10], -31.25%; with Canis familiaris [12], 186%.

In the case of `Oc1ccc(-c2cn(Cc3ccccc3)c(-c3ccccc3)n2)nn1`, the Change is 3% with Canis familiaris [1]; -1% in the assay on Canis familiaris [2]; -1% in the assay with Canis familiaris [3]; 3% with Canis familiaris [4]; 8% in the assay on Canis familiaris [5]; 8.5% in the assay on Canis familiaris [6]. Besides, the Change with Canis familiaris [7] was 6.5%; in the assay with Canis familiaris [8] it was 8%; with Canis familiaris [9] it was 3%; in the assay with Canis familiaris [15], 2%; with Canis familiaris [11], 21% and 29% and 17% and 28%; in the assay with Canis familiaris [12], 55%.

For the compound `O=C1CCC(c2ccc(-n3ccnc3)cc2)=NN1` [IMAZODAN], the Change with Canis familiaris [16] is on record as 33.8%; with Canis familiaris [1], 0%; in the assay on Canis familiaris [2], 5.6%; in the assay on Canis familiaris [3], 6.2%; with Canis familiaris [4], 19.2%; in the assay with Canis familiaris [6], -0.7%. In addition, the Change was -4.1% in the assay on Canis familiaris [7], -5.3% in the assay on Canis familiaris [8], -13.2% with Canis familiaris [9] and -22.4% with Canis familiaris [10].

For orientation: IC50 means the point on the concentration scale where inhibition reaches its midpoint.

The record behind these values is ChEMBL document CHEMBL1123399, “Cardiotonic agents. 3. Synthesis and biological activity of novel 6-(substituted 1H-imidazol-4(5)-yl)-3(2H)-pyridazinones” (J Med Chem, 1986).
